Measured values reported in ChEMBL document CHEMBL1275312, “Synthesis of new pyrrolo[2,3-d]pyrimidine derivatives as antibacterial and antifungal agents” (2010).
Values after ≈ are worked out from the molar mass of the structure shown.

Assays:
Format in all cases: functional
Escherichia coli [1] = assay: Antimicrobial activity against Escherichia coli NCTC 10416 at 5 mg/ml after 24 hrs by agar well diffusion assay; conditions: NCTC 10416, 24 h, read-out: IZ
Procedure, shortened: (§1)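 Agar well diffusion against S. aureus NCTC-7447 and E. coli NCTC-10416 (maintained on Mueller-Hinton agar, 24 h, 37 ± 1 °C) and C. albicans ATCC-10145 (Sabouraud dextrose agar, 48 h, 28 ± 1 °C). Inocula: colonies suspended in 5 mL sterile saline. Wells pre-incubated 1 h in refrigerator, then incubated 24 h at 37 °C (bacteria) or 48 h at 28 °C (fungi). Inhibition zone diameter measured. DMSO blank.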

Staphylococcus aureus [2] = assay: Antimicrobial activity against Staphylococcus aureus NCTC 7447 at 5 mg/ml after 24 hrs by agar well diffusion assay; conditions: NCTC 7447, 24 h, read-out: IZ; procedure, shortened: as §1
Candida albicans = assay: Antimicrobial activity against Candida albicans ATCC 10145 at 5 mg/ml after 48 hrs by agar well diffusion assay; conditions: ATCC 10145, 48 h, read-out: IZ; procedure, shortened: as §1
Escherichia coli [3] = assay: Antimicrobial activity against Escherichia coli NCTC 10416 by twofold serial dilution method
Procedure, shortened: (§2)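 MIC by two-fold serial dilution, limited to compounds giving inhibition zones of at least 18 mm in the well diffusion screen. Strains: S. aureus NCTC-7447 and E. coli NCTC-10416 on Mueller-Hinton agar at 37 ± 1 °C; C. albicans ATCC-10145 on Sabouraud dextrose agar at 28 ± 1 °C. Inocula were colony suspensions in sterile saline. MIC taken as the lowest concentration (highest dilution) inhibiting growth.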

Staphylococcus aureus [4] = assay: Antimicrobial activity against Staphylococcus aureus NCTC 7447 by twofold serial dilution method; procedure, shortened: as §2

Compound	zone of inhibition at 5000 µg/mL (Escherichia coli [1]) [mm]	zone of inhibition at 5000 µg/mL (Staphylococcus aureus [2]) [mm]	zone of inhibition at 5000 µg/mL (Candida albicans) [mm]	MIC (Escherichia coli [3]) [µg/mL]	MIC (Staphylococcus aureus [4]) [µg/mL]
Cc1ccc(-c2cc3c(N)nc(N)nc3n2-c2ccccc2)cc1	19	25	23	2500 (≈ 7.93 mM)	620 (≈ 1.97 mM)
N=c1c2cc(-c3ccc(Br)cc3)n(-c3ccccc3)c2ncn1N	27	25	27	1250 (≈ 3.29 mM)	310 (≈ 0.815 mM)
N=c1c2cc(-c3ccc(Cl)cc3)n(-c3ccccc3)c2ncn1N	22	21	27	1250 (≈ 3.72 mM)	310 (≈ 0.923 mM)
Cc1ccc(-c2cc3c(=N)n(N)cnc3n2-c2ccccc2)cc1	20	21	21	2500 (≈ 7.93 mM)	620 (≈ 1.97 mM)
N=c1c2cc(-c3ccc(F)cc3)n(-c3ccccc3)c2ncn1N	15	17	15		
c1ccc(-c2cc3c(ncn4ncnc34)n2-c2ccccc2)cc1	16	13	17		
Brc1ccc(-c2cc3c(ncn4ncnc34)n2-c2ccccc2)cc1	14	19	19		
Clc1ccc(-c2cc3c(ncn4ncnc34)n2-c2ccccc2)cc1	18	17.5	18		
Cc1ccc(-c2cc3c(ncn4ncnc34)n2-c2ccccc2)cc1			11		
Fc1ccc(-c2cc3c(ncn4ncnc34)n2-c2ccccc2)cc1	16	17	17		
Clc1ncnc2c1cc(-c1ccccc1)n2-c1ccccc1	14	13	16.5		
Clc1ncnc2c1cc(-c1ccc(Br)cc1)n2-c1ccccc1	17	16	17		
Clc1ccc(-c2cc3c(Cl)ncnc3n2-c2ccccc2)cc1	13	12	12		
Cc1ccc(-c2cc3c(Cl)ncnc3n2-c2ccccc2)cc1	13	12	16		
Fc1ccc(-c2cc3c(Cl)ncnc3n2-c2ccccc2)cc1	13	15	15		
NNc1ncnc2c1cc(-c1ccccc1)n2-c1ccccc1	18	27	31	2500 (≈ 8.3 mM)	620 (≈ 2.06 mM)
NNc1ncnc2c1cc(-c1ccc(Br)cc1)n2-c1ccccc1	15	25	23		620 (≈ 1.63 mM)
NNc1ncnc2c1cc(-c1ccc(Cl)cc1)n2-c1ccccc1	16	17	19		
Cc1ccc(-c2cc3c(NN)ncnc3n2-c2ccccc2)cc1	13	14	17		
NNc1ncnc2c1cc(-c1ccc(F)cc1)n2-c1ccccc1	20	31	32	1250 (≈ 3.91 mM)	310 (≈ 0.971 mM)
c1ccc(-c2cc3c(ncn4nnnc34)n2-c2ccccc2)cc1	16	16	17		
Brc1ccc(-c2cc3c(ncn4nnnc34)n2-c2ccccc2)cc1	15	16	17		

Compound	zone of inhibition at 5000 µg/mL (Escherichia coli [1]) [mm]	zone of inhibition at 5000 µg/mL (Staphylococcus aureus [2]) [mm]	zone of inhibition at 5000 µg/mL (Candida albicans) [mm]	MIC (Escherichia coli [3]) [µg/mL]	MIC (Staphylococcus aureus [4]) [µg/mL]
Clc1ccc(-c2cc3c(ncn4nnnc34)n2-c2ccccc2)cc1	15	14	17		
Fc1ccc(-c2cc3c(ncn4nnnc34)n2-c2ccccc2)cc1			11		
Nc1ncnc2c1cc(-c1ccccc1)n2-c1ccccc1	14	15	20		
Nc1ncnc2c1cc(-c1ccc(Cl)cc1)n2-c1ccccc1	16	17	16		
Cc1ccc(-c2cc3c(N)ncnc3n2-c2ccccc2)cc1	14	23	25		2500 (≈ 8.32 mM)
C/C=N\c1ncnc2c1cc(-c1ccccc1)n2-c1ccccc1	16	21	21		1250 (≈ 4 mM)
C/C=N\c1ncnc2c1cc(-c1ccc(Cl)cc1)n2-c1ccccc1	16	17	17		
C/C=N/c1ncnc2c1cc(-c1ccc(C)cc1)n2-c1ccccc1	17	16	15		
Nc1nc(N)c2cc(-c3ccccc3)n(-c3ccccc3)c2n1	13	24	24		620 (≈ 2.06 mM)
Nc1nc(N)c2cc(-c3ccc(Cl)cc3)n(-c3ccccc3)c2n1	14	24	23		1250 (≈ 3.72 mM)
Cc1nc(N)c2cc(-c3ccccc3)n(-c3ccccc3)c2n1	18	20	21	2500 (≈ 8.32 mM)	1250 (≈ 4.16 mM)
Cc1nc(N)c2cc(-c3ccc(Cl)cc3)n(-c3ccccc3)c2n1	14	25	24		620 (≈ 1.85 mM)
Cc1ccc(-c2cc3c(N)nc(C)nc3n2-c2ccccc2)cc1	14	17	16		
CCO/C=N/c1c(C#N)cc(-c2ccccc2)n1-c1ccccc1	17	16	19		
CCO/C=N/c1c(C#N)cc(-c2ccc(Br)cc2)n1-c1ccccc1			11		
CCO/C=N/c1c(C#N)cc(-c2ccc(Cl)cc2)n1-c1ccccc1			11		
CCO/C=N/c1c(C#N)cc(-c2ccc(C)cc2)n1-c1ccccc1	11				
CCO/C=N/c1c(C#N)cc(-c2ccc(F)cc2)n1-c1ccccc1	13	13	16		
N=c1c2cc(-c3ccccc3)n(-c3ccccc3)c2ncn1N	16	21	23		1250 (≈ 4.15 mM)
CC1(C)S[C@@H]2[C@H](NC(=O)[C@H](N)c3ccccc3)C(=O)N2[C@H]1C(=O)O [AMPICILLIN]	9	9		1250 (≈ 3.58 mM)	620 (≈ 1.77 mM)
OC(Cn1cncn1)(Cn1cncn1)c1ccc(F)cc1F [FLUCONAZOLE]			26		
CN(C)[C@@H]1C(O)=C(C(N)=O)C(=O)[C@@]2(O)C(O)=C3C(=O)c4c(O)cccc4[C@@](C)(O)[C@H]3C[C@@H]12 [TETRACYCLINE]	18	20			
